Reference: ChEMBL document CHEMBL2029228, “Antimalarial activity of 9a-N substituted 15-membered azalides with improved in vitro and in vivo activity over azithromycin” (J Med Chem, 2012)
Active and inactive are the calls of the source. The calls are words filed in the database; no cut-off is given here.

Assays:
Plasmodium falciparum = test: Antimalarial activity against mefloquine-resistant Plasmodium falciparum TM91C235 assessed as [3H]hypoxanthine incorporation after 48 hrs; assay type: functional, organism-based
In short: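 Tritiated hypoxanthine incorporation assay (Desjardins method, Milhous modification) with 48 h drug exposure. Uses P. falciparum clone TM91C235 (Southeast Asian, mefloquine-resistant). Compounds 2-fold diluted over 11 concentrations. IC50 derived by nonlinear logistic dose-response fitting, averaged where multiple runs were done.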

Plasma = test: (§1) Plasma protein binding in mouse at 1 ug/ml after 30 mins; assay type: ADME, cell-free; details: 0.5 h
In short: (§2)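 Ultrafiltration on mouse plasma preincubated 15 min at 37 °C, compound spiked to 1 μg/mL final. Aliquots taken at 0 and 15 min, remainder spun through a 10 kDa filter for 30 min at 37 °C, 2850 g. Filtrate deproteinized and analysed by LC-MS/MS.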

Liver microsomes [1] = test: Intrinsic clearance in rat liver microsomes assessed per gram of liver at 1 uM after 60 mins at pH 7.4 by LC-MS/MS analysis; assay type: ADME, Microsome; details: pH 7.4, 1 h
In short: (§3)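 Liver microsomes (0.5 mg protein/mL) in 50 mM potassium phosphate pH 7.4 with 1.0 μM compound at 37 °C for 60 min. Reaction started with NADP/glucose-6-phosphate/MgCl₂/G6PDH cofactor mix; solvent 1% final. LC-MS/MS read-out. CLi from first-order elimination constant by nonlinear regression, corrected for incubation volume, assuming 52.5 mg microsomal protein/g liver.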

Plasmodium berghei [2] = test: Antimalarial activity against Plasmodium berghei KBG173 infected in mouse assessed as increase in mouse survival time at 5 mg/kg, iv BID administered on day 3, 4 and 5 post infection relative to azithromycin; assay type: functional
In short: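 Male mice (24−30 g) inoculated intraperitoneally with 5 × 10⁶ P. berghei KBG-173-infected erythrocytes; parasitemia 1.0–3.7% by day 3. IV dosing twice daily on days 3, 4 and 5 post-infection. Read-out is the survival time of the last animal alive. Mice blood-smear negative on day 31 counted as cured; mice losing ≥20% body weight sacrificed.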

[3] = Volume of distribution at steady state in CD1 mouse at 5 mg/kg, iv; assay type: ADME, organism-based; parameters: dose 5 mg/kg, route intravenous; details: in vivo, read-out: Vdss
In short: (§4)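 Male CD-1 mice (N = 3 per route) dosed IV at 5 mg/kg or orally at 25 mg/kg while fasted, mostly in saline (2.5 mg/mL). Tail-vein blood taken up to 24 h, cardiac puncture at 30 h. Samples hemolyzed, protein-precipitated with acetonitrile plus internal standard, analysed by positive ESI LC-MS/MS.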

[4] = Half life in CD1 mouse at 5 mg/kg, iv; assay type: ADME, organism-based; parameters: dose 5 mg/kg, route intravenous; details: CD1, mouse, in vivo; in short: as §4
[5] = Oral bioavailability in CD1 mouse at 25 mg/kg; assay type: ADME, organism-based; details: in vivo; in short: as §4
[6] = Clearance at steady state in CD1 mouse at 5 mg/kg, iv; assay type: ADME, organism-based; parameters: dose 5 mg/kg, route intravenous; details: in vivo, read-out: CLss; in short: as §4
Liver = test: Intrinsic clearance in mouse liver microsomes assessed per gram of liver at 1 uM after 60 mins at pH 7.4 by LC-MS/MS analysis; assay type: ADME, Microsome; details: pH 7.4, 1 h; in short: as §3
Mus musculus = test: Unbound clearance in CD1 mouse at 5 mg/kg, iv; assay type: ADME, organism-based; parameters: dose 5 mg/kg, route intravenous; details: in vivo
In short: (§5)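 Fraction unbound measured in mouse plasma by ultrafiltration at 1 μg/mL. Unbound clearance = blood clearance/fu, assuming blood/plasma ratio of 1. Blood clearance comes from male CD-1 mice dosed IV at 5 mg/kg, with tail-vein sampling up to 24 h and LC-MS/MS analysis.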

[7] = Fraction unbound in CD1 mouse plasma at 5 mg/kg, iv; assay type: ADME, organism-based; parameters: dose 5 mg/kg, route intravenous; in short: as §5
HepG2 = test: Cytotoxicity against human HepG2 cells after 24 hrs by MTS assay; assay type: cell-based; details: HepG2, 24 h
In short: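 HepG2 cells kept in RPMI 1640 with 10% FBS plus antibiotics at 37 °C, 5% CO₂. 50 000 cells per well exposed to 10 two-fold serial dilutions for 24 h. MTS reagent then added for 2 h more, absorbance read at 490 nm, IC50 derived.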

Liver microsomes [8] = test: Intrinsic clearance in human liver microsomes assessed per gram of liver at 1 uM after 60 mins at pH 7.4 by LC-MS/MS analysis; assay type: ADME, Microsome; details: pH 7.4, 1 h; in short: as §3
Plasmodium berghei [9] = test: Antimalarial activity against Plasmodium berghei KBG173 infected in mouse assessed as decrease in parasitemia at 10 mg/kg, ip BID administered on day 3, 4 and 5 post infection measured on day 31 relative to control; assay type: functional, organism-based; parameters: dose 10 mg/kg
In short: (§6)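 Male mice (24–30 g) inoculated intraperitoneally with 5 × 10⁶ P. berghei KBG-173-infected erythrocytes; parasitemia about 1.0–3.7% by day 3. Dosing twice daily on days 3–5 postinfection. Blood smears negative on day 31 counted as cured, scored as cured/total mice (5 per dose). Mice losing ≥20% body weight sacrificed.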

Plasmodium berghei [10] = test: Antimalarial activity against Plasmodium berghei KBG173 infected in mouse assessed as decrease in parasitemia at 20 mg/kg, iv BID administered on day 3, 4 and 5 post infection measured on day 31 relative to control; assay type: functional, organism-based; parameters: dose 20 mg/kg; in short: as §6
Plasmodium berghei [11] = test: Antimalarial activity against Plasmodium berghei KBG173 infected in mouse assessed as decrease in parasitemia at 20 mg/kg, ip BID administered on day 3, 4 and 5 post infection measured on day 31 relative to control; assay type: functional, organism-based; parameters: dose 20 mg/kg; in short: as §6
Plasmodium berghei [12] = test: Antimalarial activity against Plasmodium berghei KBG173 infected in mouse assessed as cured mouse at 5 mg/kg, iv BID administered on day 3, 4 and 5 post infection measured up to day 31; assay type: functional, organism-based; parameters: dose 5 mg/kg; in short: as §6
Plasmodium berghei [13] = test: Antimalarial activity against Plasmodium berghei KBG173 infected in mouse assessed as decrease in parasitemia at 15 mg/kg, iv BID administered on day 3, 4 and 5 post infection measured on day 31 relative to control; assay type: functional, organism-based; parameters: dose 15 mg/kg; in short: as §6
[14] = as §1; assay type: ADME, cell-free; details: read-out: PPB (converted); in short: as §2
Plasmodium berghei [15] = test: Antimalarial activity against Plasmodium berghei KBG173 infected in mouse assessed as decrease in parasitemia at 1.25 mg/kg, iv BID administered on day 3, 4 and 5 post infection measured on day 31 relative to control; assay type: functional, organism-based; parameters: dose 1.25 mg/kg; in short: as §6
Plasmodium berghei [16] = test: Antimalarial activity against Plasmodium berghei KBG173 infected in mouse assessed as decrease in parasitemia at 2.5 mg/kg, ip BID administered on day 3, 4 and 5 post infection measured on day 31 relative to control; assay type: functional, organism-based; parameters: dose 2.5 mg/kg; in short: as §6
Plasmodium berghei [17] = test: Antimalarial activity against Plasmodium berghei KBG173 infected in mouse assessed as decrease in parasitemia at 1.25 mg/kg, ip BID administered on day 3, 4 and 5 post infection measured on day 31 relative to control; assay type: functional, organism-based; parameters: dose 1.25 mg/kg; in short: as §6
Plasmodium berghei [18] = test: Antimalarial activity against Plasmodium berghei KBG173 infected in mouse assessed as decrease in parasitemia at 5 mg/kg, iv BID administered on day 3, 4 and 5 post infection measured on day 31 relative to control; assay type: functional, organism-based; parameters: dose 5 mg/kg; in short: as §6
Plasmodium berghei [19] = test: Antimalarial activity against Plasmodium berghei KBG173 infected in mouse assessed as decrease in parasitemia at 5 mg/kg, ip BID administered on day 3, 4 and 5 post infection measured on day 31 relative to control; assay type: functional, organism-based; parameters: dose 5 mg/kg; in short: as §6
Plasmodium berghei [20] = test: Antimalarial activity against Plasmodium berghei KBG173 infected in mouse assessed as decrease in parasitemia at 2.5 mg/kg, iv BID administered on day 3, 4 and 5 post infection measured on day 31 relative to control; assay type: functional, organism-based; parameters: dose 2.5 mg/kg; in short: as §6

Row | SMILES | IC50 (Plasmodium falciparum) | Survival (Plasmodium berghei [2]) | Vd [3] | half-life [4] | bioavailability [5] | clearance [6] | CL free (Mus musculus) | fraction unbound [7] | IC50 (HepG2) | CLint (Liver microsomes [8]) | also measured
1 | CC[C@H]1OC(=O)[C@H](C)[C@@H](O[C@H]2C[C@@](C)(OC)[C@@H](O)[C@H](C)O2)[C@H](C)[C@@H](O[C@@H]2O[C@H](C)C[C@H](N(C)C)[C@H]2O)[C@](C)(O)C[C@@H](C)CN(CCCNc2ccnc3cc(Cl)ccc23)[C@H](C)[C@@H](O)[C@]1(C)O [listing 1 of 2 here] | 22 nM | 9 days | 2.9 L/kg | 17.8 h | 20.4% | 4 mL/min/kg | 9.5 mL/min/kg | 0.42 | 30000 nM | < 0.6 mL/min/g | PPB (Plasma): 43%; CLint (Liver microsomes [1]): < 0.6 mL/min/g; CLint (Liver): < 0.6 mL/min/g
2 | CC[C@H]1OC(=O)[C@H](C)[C@@H](O[C@H]2C[C@@](C)(OC)[C@@H](O)[C@H](C)O2)[C@H](C)[C@@H](O[C@@H]2O[C@H](C)C[C@H](N(C)C)[C@H]2O)[C@](C)(O)C[C@@H](C)CN(CCCNc2ccnc3cc(Cl)ccc23)[C@H](C)[C@@H](O)[C@]1(C)O [listing 2 of 2 here] | – | – | – | – | – | – | – | – | – | – | Activity (Plasmodium berghei [9]): inactive; Activity (Plasmodium berghei [10]): Active; Activity (Plasmodium berghei [11]): Active; Activity (Plasmodium berghei [12]): inactive; Activity (Plasmodium berghei [13]): Active
3 | CC[C@H]1OC(=O)[C@H](C)[C@@H](O[C@H]2C[C@@](C)(OC)[C@@H](O)[C@H](C)O2)[C@H](C)[C@@H](O[C@@H]2O[C@H](C)C[C@H](N(C)C)[C@H]2O)[C@](C)(O)C[C@@H](C)CN(CCC(=O)N[C@H](C)c2cccc3ccccc23)[C@H](C)[C@@H](O)[C@]1(C)O | 95 nM | -9 days | 7.8 L/kg | 16.5 h | 23.6% | 10.5 mL/min/kg | 81 mL/min/kg | 0.13 | > 30000 nM | 1.8 mL/min/g | fraction unbound at 0.5 h, 1 ug/ml [14]: 0.13
4 | CCN(CC)CCCC(C)Nc1ccnc2cc(Cl)ccc12 (stereo not given) | – | – | – | – | – | – | – | – | – | – | Activity (Plasmodium berghei [15]): inactive; Activity (Plasmodium berghei [16]): inactive; Activity (Plasmodium berghei [17]): inactive; Activity (Plasmodium berghei [18]): inactive; Activity (Plasmodium berghei [19]): inactive; Activity (Plasmodium berghei [20]): inactive
